Consider 96 compounds from PubChem BioAssay AID651952 (The Scripps Research Institute Molecular Screening Center, 2012).

Screen size: about 2,400 compounds; about 940 (39%) were called active. A selection follows. Unmarked numbers belong to inactive results.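 The calls were made as follows: active = inhibition above the plate's mean compound inhibition plus 3 SD, computed per plate (cut at about 22% in these data); inactive = the rest.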

The experiment in a line: inhibition of ATP-evoked calcium response in CHO-Ga16 cells, counter-screen for TAAR1 agonist project, cell-based, fluorescence (AID 651952).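 Also: 0% = EC80 ATP with DMSO and 100% = DMSO wells without ATP.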 The conditions noted are these: CHO-Ga16 ATP-induced calcium, Fluo-8 fluorescence; at 3 µM; active compounds read high. In short, it runs like this:
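Compound – 3 µM single dose · Material – Gα16-expressing CHO parent cells · Measured by – Fluo-8 calcium fluorescence · Reagent – ATP purinergic agonist at EC80, added after compound · Repeats – triplicate wells per compound · Incubation – 17–24 h seeding, dye 75 min 37 °C, 30 min RT · Benchmarks – DMSO-only and ATP-stimulated wells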
(A counterscreen serves to expose hits that act by an unwanted route or on another target.)
The inhibition is the change of the read-out against control, counted positive when it falls. Turning to `Cc1ccc(O)c(NC(=S)NC(=O)COc2ccc(Br)cc2)c1`, the inhibition is 92% (active).

Regarding `Cc1ccc(NC(=O)CCN2CCc3ccccc3C2)cc1`, the inhibition is 10.1%.

On to `O=C(NCCc1ccccc1)/C(=C\c1ccc([N+](=O)[O-])cc1)NC(=O)c1ccccc1`, for which the inhibition is 9.72%. The figure for `CC(Oc1ccc(Cl)cc1)C(=O)OCC(=O)Nc1ncc(Cl)cc1Cl` (stereo unspecified) is 12.8%; for `O=C(CSc1nc(-c2ccco2)cc(C(F)(F)F)n1)NCc1cccs1` it is 3.17%.

Turning to `O=C(Nc1ccccc1)Nc1nnc(COc2ccccc2F)s1`, the inhibition was 27.2% (active). The figure for `O=C(Nc1cccc(NC(=O)c2ccc(Br)cc2)c1)c1ccccc1` is 2.95%; for `COc1ccc(C(=O)NNC(=S)NC(=O)c2ccccc2)cc1` it is 44.3% (active). For the compound `O=C(O)C1C2C=CC(O2)C1C(=O)NCCc1cccc(Cl)c1` (stereo unspecified), the inhibition is 7.32%. The figure for `COc1cc(OC)cc(C(=O)N[C@H](C(=O)OCC(=O)NC(C)c2ccccc2)C(C)C)c1` (stereo partly specified) is 6.73%; for `CN(C)c1ccc(/C=C2\NC(=S)N(Cc3ccccc3)C2=O)cc1` it is 71.1% (active). The figure for `C#CCOc1ccc(/C=C2/C(=O)NN(c3ccccc3)C2=O)cc1OC` is 9.41%; for `NC(=O)C1=C[C@H](c2csc3ccccc23)C[C@H](OCc2ccc(CO)cc2)O1` it is 36.5% (active); for `COc1cccc(-c2cnc(OC(C)(C)C)nc2OC(C)(C)C)c1` it is 4.69%. The value for `COc1ccc(C(=O)NC(=S)NNC(=O)c2c(-c3ccccc3)noc2C)cc1` was 14.4%; that for `S=C(Nc1ccc(Br)cc1)NC1CCN(Cc2ccccc2)CC1` was 23.8% (active); that for `CCCCCC(=O)NC(=S)NNC(=O)c1ccc([N+](=O)[O-])cc1` was 51.5% (active).

On to `Cc1cc(=O)oc2c(C)c(OCC(=O)NCCN3CCOCC3)ccc12`, for which the inhibition is 7.14%. The figure for `Nc1c(NCCc2ccccc2)c2ccccc2oc1=O` is 18%; for `CN(C)CCCN(C(=O)c1ccc(S(=O)(=O)N2CCCc3ccccc32)cc1)c1nc2ccc(F)cc2s1` it is 43.4% (active). The value for `Cc1ccccc1-c1nc(CS(=O)(=O)CC(=O)N2CCc3ccccc3C2)c(C)o1` was 18.3%. The figure for `O=C(Nc1ccc(Cl)cc1)N1CCc2[nH]c3ccccc3c2C1` is 14.7%. For `Cc1ccn2c(=O)c(C(=O)NCCC3=CCCCC3)c(O)nc2c1`, the inhibition is -3.36%. Regarding `Cc1ccc(S(=O)(=O)N(CC(=O)N2CCc3ccccc3C2)c2cccc(Cl)c2)cc1`, the inhibition was 18.1%. The value for `Fc1ccc(NC(=S)N2CCc3[nH]c4ccccc4c3C2)cc1` was 22.9% (active). The figure for `COc1ccc2c(c1)OC(O)(C(F)(F)C(F)F)CC2=O` (stereo unspecified) is 17.6%.

With `COCCCn1c(Cc2csc(Nc3cccc(Cl)c3)n2)nnc1SCC(=O)OC1CCCCC1`, the inhibition was 6.89%. Regarding `Cn1c(=O)c(=O)n(C)c2cc(S(=O)(=O)NCCc3ccccc3)ccc21`, the inhibition is -3.68%. The value for `COc1cc(OC)c(-n2cc(-c3ccc(Cl)cc3)[nH]c2=O)cc1Cl` was 47.5% (active); that for `c1ccc(C2CNCc3c2ccc2ccccc32)cc1` (stereo unspecified) was 33.8% (active); that for `CCCSc1nc2c(c(=O)n(C)c(=O)n2C)n1Cc1ccc(C)cc1` was 20.4%.

For the compound `O=C(CNC(=O)c1ccccc1F)OCC(=O)c1c[nH]c2ccccc12`, the inhibition is -2.93%. On to `CC(=O)Oc1ccc(Cn2c(C)c(C(=O)NCc3ccc(C#N)cc3)sc2=O)cc1`, for which the inhibition was 45.6% (active). The figure for `COc1ccc2cc(-c3[nH]ncc3CNCCn3nc(C)cc3C)ccc2c1` is 4.6%; for `COc1ccc(CC(N)c2csc(NC(=O)Cc3ccccc3)n2)cc1` (stereo unspecified) it is 20.4%.

Regarding `c1ccc2c(c1)OCC(CNc1ncnc3nc[nH]c13)O2` (stereo unspecified), the inhibition is 103% (active). As for `CC(=O)Nc1ccccc1Sc1ccc2c3c(cccc13)C(=O)N(c1ccc(C)cc1)C2=O`, the inhibition was 2.83%. As for `O=C(c1noc2c1CCCC2)N1CCc2ccccc2C1`, the inhibition is 2.82%.

Turning to `COc1ccc(Cl)cc1C(=O)NNC(=S)NC(=O)/C=C/c1ccco1`, the inhibition is 55.5% (active). The value for `Cc1c(CNCCc2ccccc2)c(C(=O)O)c(C)n1-c1ccccc1` was 6.15%; that for `COc1ccc(C(=O)CN2C(=O)NC(C)(c3ccc(C)cc3)C2=O)cc1OC` (stereo unspecified) was 12.3%; that for `S=C(NCCc1ccccc1)N1CCn2cccc2C1c1ccncc1` (stereo unspecified) was 21.8% (active). The figure for `CCCCCc1c(-c2cccc(Br)c2)ncn1CCc1ccccc1OC` is 25.3% (active); for `O=C(O)C1CC=CCC1C(=O)NCCc1ccccc1` (stereo unspecified) it is 3.62%. The figure for `COc1ccc(C(N)c2csc(NC(=O)Nc3cccc(C(F)(F)F)c3)n2)cc1` (stereo unspecified) is 41.8% (active); for `CCCCCCCCCCOC(=O)Cn1c(COc2ccc(C)cc2)[n+](C)c2ccccc21` it is 75.9% (active). In the case of `CCCCc1c(-c2ccc(Br)cc2)ncn1CCc1ccccc1OC`, the inhibition was 23.5% (active). Regarding `CCC(c1nnnn1Cc1ccco1)N(CCc1ccccc1)Cc1cc2cccc(C)c2[nH]c1=O` (stereo unspecified), the inhibition is 13.9%.

Consider `O=C(N[C@H](C(=O)N1CCC[C@H]1C(=O)NCCc1ccccc1Cl)c1ccccc1)c1ccccc1`, for which the inhibition is 12.2%. The value for `c1ccc(Nc2nc(N3CCOCC3)c3ccccc3n2)cc1` was 28.7% (active); that for `O=c1cnnc(Nc2ccccc2)[nH]1` was 7.9%; that for `O=C1C=C(c2ccc(Cl)cc2)C(=O)N1Nc1ccccc1` was 79.5% (active). Turning to `CCCCc1c(-c2ccc(Cl)cc2)ncn1CCc1ccccc1OC`, the inhibition was 28% (active). For `CCOc1ccc(Br)cc1CSC(=N)N`, the inhibition was 27.7% (active). With `Cc1ccc(Sc2cc(N3CCOCC3)nc(-c3ccccc3)n2)cc1`, the inhibition was -8.38%. For the compound `COc1ccc(C(=O)NC(=S)NNC(=O)CCc2ccccc2)cc1`, the inhibition was 58.5% (active). Consider `O=[N+]([O-])c1cc(S(=O)(=O)NCCc2ccccn2)ccc1Cl`, for which the inhibition was 0.96%. Take `CCCOc1ccc(-c2c(C(=O)N/N=C/c3ccco3)nnn2-c2nonc2N)cc1`: the inhibition is 8.77%.

Regarding `CCCc1ccc(OCC(=O)NNC(=S)NC(=O)c2ccco2)cc1`, the inhibition is 50.6% (active). With `CCOC(=O)Cc1csc(NC(=O)Nc2ccccc2)n1`, the inhibition is 26.6% (active). The value for `O=C(/C=C/[C@H]1O[C@@H](n2cnc3c(NC(=O)c4ccccc4)ncnc32)[C@H](O)[C@@H]1O)NCc1ccccc1` was 7.32%; that for `COC(=O)c1[nH]c2cccc(C)c2c1NC(=O)CN1CCCc2ccccc21` was 22.5% (active); that for `NC(Cc1ccccc1)c1csc(Nc2cc(Oc3ccccc3)ncn2)n1` (stereo unspecified) was 34.3% (active). Consider `CCCCOc1ccc(CSC(=N)N)cc1[N+](=O)[O-]`, for which the inhibition is 17.7%. The value for `CC(C)(C)CC(=O)Nc1nc(C(N)Cc2ccc(C(F)(F)F)cc2)cs1` (stereo unspecified) was 54.9% (active); that for `c1ccc(-c2csc(N3CCc4ccccc4C3)n2)cc1` was 0.61%; that for `Cc1cccc(NC(=O)C(C)N2C(=O)C3C4CC(C(Br)C4Br)C3C2=O)c1` (stereo unspecified) was 43.9% (active).

Turning to `O=C1CCCN2N=C(SCC(=O)Nc3ccc(Br)cc3)SC2=N1`, the inhibition is 20%. For `CN(C)CCCN(C(=O)c1ccc(S(=O)(=O)N2CCCCCC2)cc1)c1nc2ccc(Br)cc2s1`, the inhibition is 43% (active). The value for `O=C(COC(=O)Cc1ccccc1F)NCCc1ccccc1` was 5.44%. Regarding `CC(Oc1ccc2ccccc2c1)C(=O)NNC(=S)NC(=O)c1ccco1` (stereo unspecified), the inhibition was 52.4% (active). Take `O=C1CCCC(O)=C1C=NCCc1ccccc1`: the inhibition is 1.71%. Turning to `CCC(c1nnnn1Cc1ccco1)N(CCc1ccccc1)Cc1cc2ccc(OC)cc2[nH]c1=O` (stereo unspecified), the inhibition was 15.3%. The figure for `NC(c1ccccc1)c1csc(NC(=O)Nc2cccc(C(F)(F)F)c2)n1` (stereo unspecified) is 48% (active); for `COc1ccc(OC)c(NC(=S)N2CCc3ccccc3C2)c1` it is 5.63%. As for `O=C(Nc1ccc(F)cc1)Nc1nnc([C@H]2C[C@H](O)[C@@H](CO)O2)s1`, the inhibition was 2.16%. The value for `COc1ccc(OC)c(C(c2nnnn2C(C)(C)C)N2CCc3ccccc3C2)c1` (stereo unspecified) was 2.14%; that for `Cc1ccc(Cl)cc1N1CCN(C(=O)c2cccc3c(=O)c(C)c(-c4ccccc4)oc23)CC1` was 69.8% (active). `O=Cc1c(NCCc2cccc(F)c2)c2ccccc2[nH]c1=O`: the inhibition was 5.51%.

In the case of `Nc1c(C(=O)c2cccs2)sc2nsc(SCCN3CCCCC3)c12`, the inhibition was 63% (active). `Cc1cc(C)c2cc(C#N)c(N3CCNCC3)nc2c1`: the inhibition was 3.67%. The value for `CC(NC(=O)c1cc(-c2ccccc2)on1)c1ccccc1` (stereo unspecified) was 17.1%; that for `O=C(NCCc1ccccc1)C(=O)NCC1OCCN1S(=O)(=O)c1cccs1` (stereo unspecified) was 10.6%; that for `O=C(NNC(=S)NC(=O)c1cn(-c2ccccc2)nc1-c1ccccc1)c1ccncc1` was 57.6% (active). For `S=C(NCCCc1cnc[nH]1)NCCCN(Cc1ccc(Cl)c(Cl)c1)c1ccc(Br)cn1`, the inhibition is 48.6% (active). `N#Cc1ccc(OCCCN2CCC(C(O)(c3ccccc3)c3ccccc3)CC2)c(F)c1`: the inhibition was 25.9% (active). The figure for `CCc1ccccc1S(=O)(=O)Cc1ccc(C(=O)NCCc2ccccc2)o1` is 8.92%; for `OC(CNCCc1ccc(Cl)cc1Cl)COc1ccccc1` (stereo unspecified) it is 16.3%; for `Cc1onc(-c2ccccc2)c1C(=O)NNC(=S)NC(=O)c1ccc(F)cc1` it is 50.7% (active). The figure for `Nc1cccc2c1C(=O)N(Cc1nnc(-c3ccccc3Br)o1)C2=O` is 7.55%; for `O=C(Cc1ccc(Cl)cc1)NC(=S)Nc1ccccc1O` it is 92.6% (active); for `c1ccc2c(c1)C(=NC1CCCCC1)NC2=NC1CCCCC1` it is 26.3% (active). The value for `c1ccc(CCN2CN=C(Nc3nc4ccccc4o3)NC2)cc1` was -0.52%; that for `O=C(CCCN=C1NS(=O)(=O)c2ccccc21)OCC(=O)c1ccc(F)c(F)c1` was 26.1% (active). Regarding `CCc1ccc(-c2nn(-c3ccccc3)cc2CSC(=N)N)cc1`, the inhibition is 21.2%.

In the case of `Nc1cc(OC(=O)c2ccccc2Br)nn1S(=O)(=O)c1ccccc1`, the inhibition was 2.75%.
